The source of these data is ChEMBL document CHEMBL3272253, “Relationship of molecular structure to in vivo scintigraphic distribution patterns of carbon-11 labeled compounds. 3. (11C)Hydantoins” (J Med Chem, 1976).

Holding throughout (assay type): ADME, organism-based, Canis lupus familiaris
Details in all cases: in vivo; call rule not given here

Data set [1] concerns Canis familiaris. Briefly: Drug level in iv dosed dog after 5 to 30 mins by gamma-scintillation counting analysis. An outline of the steps:
(§1)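 Carbon-11-labeled hydantoin, 1–59 mCi of final product, dissolved in 1–1.5% aqueous NaOH and given iv to dogs. Distribution imaged serially for up to 2 hr or more with a scintillation camera fitted with a pinhole collimator (1-cm hyperbolic aperture), with whole-body scintiphotos at about 5 and 30 min. Readout is qualitative to semiquantitative; no coincidence imaging.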

Data set [2] can be described thus: Drug level in iv dosed dog lung after 5 to 30 mins by gamma-scintillation counting analysis. An outline of the steps:
as §1

For data set [3], the system named is Liver. Briefly: Drug level in iv dosed dog liver after 5 to 30 mins by gamma-scintillation counting analysis. An outline of the steps: as §1
The test system of data set [4] is Nucleic Acid. As to the kind of experiment: Ratio of drug level in iv dosed dog brain to temporal muscle after 73 mins by gamma-scintillation counting analysis. An outline of the steps:
(§2)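 Dogs were dosed iv with 11C-labeled hydantoin. Tissues and fluids were collected at necropsy 73 or 80 min post-dose and counted at fixed geometry in front of a thallium-activated NaI scintillation detector. Values are cpm/g of tissue divided by cpm/g of temporal muscle.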

For data set [5], the system named is Nucleic Acid. Briefly: Ratio of drug level in iv dosed dog lung to temporal muscle after 73 mins by gamma-scintillation counting analysis. An outline of the steps: as §2
Data set [6] has as its system Nucleic Acid. As to the kind of experiment: Ratio of drug level in iv dosed dog washed heart to temporal muscle after 73 mins by gamma-scintillation counting analysis. An outline of the steps: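 [11C]-labeled hydantoin, from carrier-free [11C]HCN, given intravenously to dogs. Heart washed and taken at necropsy 73 min after dosing, along with temporal muscle. Tissues were counted at fixed geometry before a thallium-activated NaI scintillation detector. Value is cpm/g washed heart divided by cpm/g temporal muscle.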

For data set [7], the system named is Nucleic Acid. Briefly: Ratio of drug level in iv dosed dog liver to temporal muscle after 73 mins by gamma-scintillation counting analysis. An outline of the steps:
as §2

For data set [8], the system named is Nucleic Acid. Briefly: Ratio of drug level in iv dosed dog bile to temporal muscle after 73 mins by gamma-scintillation counting analysis. An outline of the steps: as §2
The test system of data set [9] is Nucleic Acid. Briefly: Ratio of drug level in iv dosed dog spleen to temporal muscle after 73 mins by gamma-scintillation counting analysis. An outline of the steps: as §2
The subject of data set [10] is Nucleic Acid. Briefly: Ratio of drug level in iv dosed dog stomach to temporal muscle after 73 mins by gamma-scintillation counting analysis. The procedure, abridged:
as §2

For data set [11], the system named is Nucleic Acid. As to the kind of experiment: Ratio of drug level in iv dosed dog pancreas to temporal muscle after 73 mins by gamma-scintillation counting analysis. An outline of the steps:
as §2

In data set [12] the test system is Nucleic Acid. Briefly: Ratio of drug level in iv dosed dog kidney to temporal muscle after 73 mins by gamma-scintillation counting analysis. The procedure, abridged:
as §2

The subject of data set [13] is Nucleic Acid. Briefly: Ratio of drug level in iv dosed dog blood to temporal muscle after 73 mins by gamma-scintillation counting analysis. An outline of the steps: as §2
Data set [14] concerns Nucleic Acid. Briefly: Ratio of drug level in iv dosed dog mesenteric fat to temporal muscle after 73 mins by gamma-scintillation counting analysis. The procedure, abridged: as §2
The test system of data set [15] is Nucleic Acid. Briefly: Ratio of drug level in iv dosed dog urine to temporal muscle after 73 mins by gamma-scintillation counting analysis. An outline of the steps: as §2
Data set [16] deals with Nucleic Acid. As to the kind of experiment: Ratio of drug level in iv dosed dog cerebrospinal fluid to temporal muscle after 73 mins by gamma-scintillation counting analysis. An outline of the steps: as §2
Data set [17] is described as follows: Drug level in iv dosed dog kidney after 5 to 30 mins by gamma-scintillation counting analysis. The procedure, abridged: as §1
A short description of data set [18]: Drug excretion in iv dosed dog urine after 5 to 30 mins by gamma-scintillation counting analysis. An outline of the steps: as §1
The nature of data set [19]: Drug level in iv dosed dog vein by gamma-scintillation counting analysis. An outline of the steps:
as §1

The nature of data set [20]: Drug level in iv dosed dog lung by gamma-scintillation counting analysis. The procedure, abridged: as §1
Data set [21] has as its system Liver. As to the kind of experiment: Drug level in iv dosed dog liver by gamma-scintillation counting analysis. An outline of the steps:
as §1

In data set [22] the test system is Canis familiaris. Briefly: Drug level in iv dosed dog by gamma-scintillation counting analysis. The procedure, abridged:
as §1

A short description of data set [23]: Drug level in iv dosed dog kidney by gamma-scintillation counting analysis. The procedure, abridged: as §1
Data set [24] is described as follows: Drug excretion in iv dosed dog urine by gamma-scintillation counting analysis. An outline of the steps:
as §1

The next data set deals with Brain. As to the kind of experiment: Drug level in iv dosed dog brain by gamma-scintillation counting analysis. An outline of the steps:
as §1

Take `CC1(c2ccccc2)NC(=O)N[11C]1=O` (configuration not stated): in the data set with Canis familiaris [1], the Drug uptake entry is “Active”.

With `CCC1(c2ccccc2)NC(=O)N[11C]1=O` (configuration not stated), the Drug uptake entry (in the data set with Canis familiaris [1]; in data set [2]; in the data set on Liver [3]) was “Active” throughout. Moreover, the Ratio is given as 1.25 in the data set with Nucleic Acid [4]; 0.75 in the data set with Nucleic Acid [5]; 1 in the data set on Nucleic Acid [6]; 1.33 in the data set on Nucleic Acid [7]; 1.58 in the data set on Nucleic Acid [8]; 1.25 with Nucleic Acid [9]. In addition, the Ratio was 0.92 in the data set on Nucleic Acid [10]; 1.67 with Nucleic Acid [11]; 1.25 in the data set on Nucleic Acid [12]; 1 in the data set on Nucleic Acid [13]; 0.75 in the data set on Nucleic Acid [14]; 0.67 in the data set on Nucleic Acid [15]. In the data set on Nucleic Acid [16], the Ratio is listed as 2.67.

Take `CCCC1(c2ccccc2)NC(=O)N[11C]1=O` (configuration not stated): in the data set on Canis familiaris [1], the Drug uptake entry is listed as “Active”.

For `O=C(O)CCC1(c2ccccc2)NC(=O)N[11C]1=O` (configuration not stated), the Drug uptake entry (in the data set with Canis familiaris [1]; in data set [17]) was “Active” each time. Besides, in data set [18], the Drug excretion result was “metabolite_detected”.

With `O=C1N[11C](=O)C2(CCCCC2)N1`, the Drug uptake entry (in [19]; in data set [20]; in the data set with Liver [21]; with Canis familiaris [22]; in data set [23]) was “Active” throughout. Moreover, in [24], the Drug excretion entry is listed as “metabolite_detected”.

With `O=C1N[11C](=O)C2(CCCCCC2)N1`, the Drug uptake result with Liver [21] and in the data set on Brain was “Active” each time.

Take `O=C1N[11C](=O)C2(CCCCCCC2)N1`: in the data set with Brain, the Drug uptake entry is “Not Active”.

Regarding `O=C1N[11C](=O)C2(N1)c1ccccc1-c1ccccc12`, the Drug uptake result in the data set with Brain was “Not Active”.

Regarding `O=C1N[11C](=O)C2(CCCc3ccccc32)N1` (configuration not stated), the Drug uptake entry with Brain is “Not Active”.
